Holding throughout (type): biochemical
One assay concerns PLK1. The assay is described as follows: in vitro kinase assay PLK1. To be noted: at 100 μM.
The next assay has as its system CHK1. Put plainly: in vitro kinase assay CHK1. The following applies: at 100 μM.
The target in assay [1] is single ATPase motor domain of chicken Myosin Va (Gallus gallus, UniProt Q02440). Put plainly: enzyme-coupled steady-state actin-activated ATPase assay, single-headed myosin V.
The next assay has as its system Aurora kinase. Put plainly: in vitro kinase assay Aurora kinase. To be noted: at 100 μM.
The next assay relates to myosin V. The assay is described as follows: single MANT-ATP turnover measurements, myosin V without actin. To be noted: absence of actin; data not shown.
The subject of a further assay is p42 MAP kinase. Put plainly: in vitro kinase assay p42 MAP kinase. To be noted: at 100 μM.
Another assay addresses actomyosin V-ADP (Gallus gallus, UniProt Q02440). The assay is described as follows: MANT-ADP release from actomyosin V. Summed up:
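Transient-kinetic measurement of MANT-ADP release from a preformed actomyosin V–ADP complex, using the fluorescent nucleotide analog. Release amplitudes are normalized and plotted against test compound concentration. Affinity comes from the best fit of that concentration dependence of the amplitudes.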

The next assay deals with myosin VI. The assay is described as follows: in vitro ATPase assay myosin VI. The following applies: at 50 μM.
Assay [2] relates to skeletal muscle myosin II. Put plainly: in vitro ATPase assay myosin II.
The test system of another assay is Abl kinase. Put plainly: in vitro kinase assay Abl kinase. The following applies: at 100 μM.
The next assay concerns Casein kinase II. The assay is described as follows: in vitro kinase assay Casein kinase II. To be noted: at 100 μM.

Structures are written as SMILES.

As usually defined, the Ki is a dissociation constant, usually derived from enzyme kinetics or from competition with a known ligand.

Regarding `O=C(O)c1cccc(SCc2cccc(Nc3ncc4c(-c5ccc(N6CCOCC6)cc5)[nH]nc4n3)c2)c1` [Compound 8], the inhibition of kinase with PLK1, in the assay with CHK1, in the assay on Aurora kinase, with p42 MAP kinase, in the assay on Abl kinase and in the assay on Casein kinase II was 5–10% throughout. Further, the “mode of inhibition (effect on kcat and apparent KM for actin)” value in assay [1] (12 μM MyoVin-1, various concentrations of actin) is “uncompetitive inhibition”. For the same compound, the “increase in KI in presence of 0.1% triton X” value in assay [1] (0.1% triton X in assay buffer vs without) is recorded as ~ 1.25 fold. In assay [1] (single-headed myosin V, steady-state actin-activated ATP hydrolysis), this compound came in with a Ki of roughly 6 µM. In the assay with myosin V, the “effect on ATP binding and rate-limiting Pi release” value is recorded as “unaffected”. Also, the “effect on ADP release” value on actomyosin V-ADP (actomyosin V-ADP prepared by mixing with ATP) is given as “lowers the amplitude, but not the rate constant of ADP release”; on actomyosin V-ADP (actomyosin-ADP prepared by equilibrating actomyosin and ADP, data not shown), “unaffected”. Moreover, the “inhibition of ATPase activity” value (with myosin VI; in assay [2] (at 50 μM)) was “not observed any measurable inhibition” throughout.
With `Cc1ccc2c(c1)C(=O)C1(O)CCN(c3ccccc3)C1=N2` (stereo not drawn) [blebbistatin, reference compound], the “inhibition of ATPase activity” value in assay [2] (positive control, concentration not given) is listed as “significantly inhibited”.
